Laboratory results: ChEMBL document CHEMBL1148645, “Imino-tetrahydro-benzothiazole derivatives as p53 inhibitors: discovery of a highly potent in vivo inhibitor and its action mechanism” (J Med Chem, 2006)
Activity calls are given as the source filed them. The calls are words filed in the database; no cut-off is given here.

Experiments:
[1] = species on record: Mus musculus; assay: Toxicity against mouse E15.5 cortical neurones at 10 uM; details: in vitro
Outline: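 E15 mouse primary cortical neurons were cultured in neurobasal/B27 and exposed to compound at 10 µM. Live cells were counted after calcein-AM staining, with hemoglobin quench and whole-well imaging. Each experiment was repeated at least six times.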

[2] = system: Cortical neurone; assay: Inhibition of etoposide-induced death of mouse E15.5 cortical neurones; type: functional
Outline: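 Primary cortical neurons from E15 wild-type mouse embryos were exposed to etoposide at 1.25 and 2.5 µM, with compound alongside DMSO. Etoposide alone served as the control. Live cells were stained with calcein-AM for 45 min, quenched with hemoglobin, and whole wells were imaged and counted automatically. Survival is relative to untreated cultures set to 100%. At least six independent experiments were run, each in triplicate.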

[3] = species on record: Rattus norvegicus; assay: Protection against axotomy-induced RGC apoptosis in Wistar rat intravitreally injected with 0.06 uM; type: functional
Outline: (§1)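 Adult male Wistar rats (300-400 g) had the optic nerve transected, and RGCs were retrogradely labeled with FluoroGold placed on the stump. Compound or vehicle (DMSO 2%), 3 µL, was injected intravitreally on days 0, 3 and 7. Eyes were taken on day 14 and retinas flat-mounted. FG-positive RGCs were counted blind in fields at three eccentricities. Groups had n = 3-6, with DMSO as baseline; results are given as mean ± sem.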

[4] = target: Cellular tumor antigen p53 (Mus musculus) (UniProt P02340); assay: Inhibition of p53-mediated increase in p21/WAF1 level at 300 nM; type: functional; details: filed as antagonist
Outline: (§2)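 Wild-type E15 mouse cortical neurons were kept 3 days in vitro in neurobasal/B27 and treated with etoposide to trigger p53 activation. Time-course and concentration-dependent experiments were run. p21/WAF1 protein was detected by western blot of total extracts made in boiling SDS/Tris buffer.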

[5] = species on record: Rattus norvegicus; assay: Protection against axotomy-induced RGC apoptosis in Wistar rat intravitreally injected with 6 uM; type: functional; outline: as §1
[6] = target: Cellular tumor antigen p53 (Mus musculus) (UniProt P02340); assay: Inhibition of p53-mediated increase in p21/WAF1 level at 30 nM; type: functional; details: filed as antagonist; outline: as §2

Sequence of Cellular tumor antigen p53 (Mus musculus) (P02340 whole entry): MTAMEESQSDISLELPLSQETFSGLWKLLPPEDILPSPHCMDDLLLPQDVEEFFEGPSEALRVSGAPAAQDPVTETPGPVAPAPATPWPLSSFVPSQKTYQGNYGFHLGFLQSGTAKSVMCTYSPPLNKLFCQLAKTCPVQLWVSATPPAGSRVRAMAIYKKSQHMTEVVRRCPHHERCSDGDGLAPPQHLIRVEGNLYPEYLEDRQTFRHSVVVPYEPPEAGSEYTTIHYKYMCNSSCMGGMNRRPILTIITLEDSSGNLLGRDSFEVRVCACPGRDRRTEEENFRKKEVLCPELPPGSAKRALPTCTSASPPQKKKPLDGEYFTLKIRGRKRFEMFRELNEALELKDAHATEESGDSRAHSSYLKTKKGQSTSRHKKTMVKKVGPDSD

SMILES	Activity [1]	Activity [2]	also measured
Br.COc1ccc(C(=O)Cn2c3c(sc2=N)CC2CCCCC2C3)cc1 (stereo not given)	Non-toxic	–	–
O=[N+]([O-])c1ccc(-c2cn3c4c(sc3n2)CC2CCCCC2C4)cc1 (stereo not given)	Non-toxic	–	–
Br.COc1ccc(C(=O)Cn2c3c(sc2=N)CCCC3)cc1	Non-toxic	inactive	–
Br.N=c1sc2c(n1C/C(=N/O)c1ccc([N+](=O)[O-])cc1)CCCC2	Non-toxic	inactive	–
Br.Cc1ccc(C(=O)Cn2c3c(sc2=N)CC2CCCCC2C3)cc1 (stereo not given)	Non-toxic	inactive	–
Br.N=c1sc2c(n1CC(=O)c1ccc([N+](=O)[O-])cc1)CC1CCCCC1C2 (stereo not given)	Non-toxic	Active	–
Br.Cc1ccc(C(=O)Cn2c3c(sc2=N)CCCC3)cc1	–	Active	Activity [3]: 98%; Activity [4]: Antagonist; Activity [5]: 131%
Br.Cc1ccc(C(=O)Cn2c3c(sc2=N)CCCCC3)cc1	Non-toxic	inactive	–
O=[N+]([O-])c1ccc(-c2cn3c4c(sc3n2)CCCC4)cc1	Non-toxic	–	Activity ([3]; in the assay text read “6 uM” for “0.06 uM”): inactive; Activity [5]: inactive; EC50 ([2]; read-out: ED50 (the source's name)): 30 nM; Activity [6]: Antagonist
Br.N=c1sc2c(n1CC(=O)c1ccc([N+](=O)[O-])cc1)CCCC2	Non-toxic	Active	Activity [3]: 150%; Activity [4]: Antagonist
